# Calls of active or inactive are those of the source.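 Rule for the calls, unless noted: active = current rise at least 3 SD above the untreated control mean in each of two repeat wells; inactive = the rest.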
# Columns and labels:
# [1] = nonspecific flux increase, KCNQ1-free cells – parental CHO cells, counter-screen for KCNQ1 potentiator project (AID 493006;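 active = duplicate-averaged activation above buffer control mean plus 5 SD of those controls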); details: parental CHO-K1 cells, FluxOR thallium flux, at 10 µM; hits give high values
# Method in brief: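 Benchmarks – buffer and R-L3 controls · Assay system – untransfected host CHO-K1 cells with FluxOR thallium dye · Measure – fluorescence change ratio scaled 0% buffer, 100% R-L3 · Technique – kinetic thallium-flux fluorescence · Timing – overnight 37 °C plating, 90 min RT dye, 20 min compound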
# [2] = target: Potassium voltage-gated channel subfamily KQT member 1 (Homo sapiens) (UniProt P51787); experiment: enhancement of KCNQ1 channel thallium flux – FluxOR thallium flux, CHO cells, duplicates, confirmation (AID 493007;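 active = potentiation averaged over duplicate wells exceeding buffer-only control mean by more than 3 SD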;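 for outcome: cells depolarized by a potassium plus thallium sulfate stimulus after compound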); details: KCNQ1 cell line, FluxOR thallium flux fluorescence, at 10 µM; hits give high values, % of reference activator effect, buffer zero
# Chain of Potassium voltage-gated channel subfamily KQT member 1 (Homo sapiens) (P51787 whole entry, looked up): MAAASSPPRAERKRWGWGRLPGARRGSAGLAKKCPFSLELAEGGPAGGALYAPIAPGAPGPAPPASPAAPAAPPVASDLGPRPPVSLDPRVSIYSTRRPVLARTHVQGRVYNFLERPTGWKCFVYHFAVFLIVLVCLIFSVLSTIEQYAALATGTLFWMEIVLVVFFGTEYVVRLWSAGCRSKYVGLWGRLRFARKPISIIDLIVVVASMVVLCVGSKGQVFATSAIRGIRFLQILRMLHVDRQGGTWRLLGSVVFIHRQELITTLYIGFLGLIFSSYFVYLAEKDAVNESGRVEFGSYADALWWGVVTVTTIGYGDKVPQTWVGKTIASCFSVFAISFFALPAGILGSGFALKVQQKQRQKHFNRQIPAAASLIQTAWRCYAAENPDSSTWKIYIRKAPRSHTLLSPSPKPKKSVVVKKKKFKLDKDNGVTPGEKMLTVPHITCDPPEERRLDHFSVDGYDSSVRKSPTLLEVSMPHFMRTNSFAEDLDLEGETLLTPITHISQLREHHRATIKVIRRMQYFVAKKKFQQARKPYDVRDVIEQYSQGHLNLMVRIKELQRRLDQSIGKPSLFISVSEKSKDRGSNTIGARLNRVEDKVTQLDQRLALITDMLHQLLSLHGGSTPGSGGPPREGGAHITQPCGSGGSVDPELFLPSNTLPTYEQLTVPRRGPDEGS
# Method in brief: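 Material: CHO cells stably expressing the KCNQ1 potassium channel / Times: dye 90 min then compound 20 min, both at room temperature / Detection: kinetic thallium influx fluorescence with FluxOR dye, 10 s baseline, 110 s post-stimulus / Benchmarks: buffer-only wells as 0% and R-L3 activator as 100% / Replicates: each compound tested in duplicate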
# [3] = target: Potassium voltage-gated channel subfamily KQT member 2 (Rattus norvegicus) (UniProt O88943); experiment: KCNQ2 thallium flux enhancement – KCNQ2-CHO-K1 cells, selectivity assay for KCNQ1 potentiator project (AID 493009;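 active = mean duplicate potentiation above the buffer control mean plus 5 SD of buffer wells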;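 note: assay conditions were tuned for KCNQ1 rather than KCNQ2 modulators; signal is max minus min fluorescence divided by baseline after thallium stimulus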); details: FluxOR thallium flux fluorescence, at 10 µM; hits give high values, scaled: buffer 0, activator control 100
# Chain of Potassium voltage-gated channel subfamily KQT member 2 (Rattus norvegicus) (O88943 whole entry, looked up): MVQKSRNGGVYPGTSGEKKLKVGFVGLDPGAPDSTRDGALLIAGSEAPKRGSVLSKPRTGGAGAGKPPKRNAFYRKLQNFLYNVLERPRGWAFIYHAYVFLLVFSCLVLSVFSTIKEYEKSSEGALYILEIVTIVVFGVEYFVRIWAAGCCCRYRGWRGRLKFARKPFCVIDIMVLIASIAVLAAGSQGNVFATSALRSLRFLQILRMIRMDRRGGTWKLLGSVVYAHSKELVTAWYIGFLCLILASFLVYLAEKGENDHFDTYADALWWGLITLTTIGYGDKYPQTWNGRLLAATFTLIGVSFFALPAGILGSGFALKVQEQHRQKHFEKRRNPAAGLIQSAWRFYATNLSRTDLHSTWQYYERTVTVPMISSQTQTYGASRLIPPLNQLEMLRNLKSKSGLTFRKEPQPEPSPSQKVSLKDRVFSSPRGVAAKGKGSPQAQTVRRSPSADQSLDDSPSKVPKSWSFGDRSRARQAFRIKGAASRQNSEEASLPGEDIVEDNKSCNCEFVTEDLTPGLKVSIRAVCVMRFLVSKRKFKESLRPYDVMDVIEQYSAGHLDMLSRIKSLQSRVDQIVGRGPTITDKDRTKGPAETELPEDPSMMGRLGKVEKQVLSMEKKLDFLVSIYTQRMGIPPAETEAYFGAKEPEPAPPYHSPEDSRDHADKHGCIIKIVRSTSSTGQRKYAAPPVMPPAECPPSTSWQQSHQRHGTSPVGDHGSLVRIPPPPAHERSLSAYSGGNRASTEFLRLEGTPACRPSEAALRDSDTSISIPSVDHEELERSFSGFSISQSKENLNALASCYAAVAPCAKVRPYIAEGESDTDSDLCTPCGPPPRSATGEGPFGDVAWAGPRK
# [4] = target: Potassium voltage-gated channel subfamily KQT member 1 (Homo sapiens) (UniProt P51787); experiment: KCNQ1 activators by electrophysiology – IonWorks patch clamp, KCNQ1-CHO cells, orthogonal assay for KCNQ1 potentiator project, confirmation (AID 493184); details: automated patch clamp current, at 10 µM; hits give high values
# Method in brief: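 Probe or stimulus: depolarizing pulse to +40 mV from -90 mV; Material: CHO cells carrying KCNQ1; Compound: one dose, 10 µM final; Signal: automated voltage clamp, amphotericin B perforated patch; Read-out basis: percent current increase versus pre-compound level; Buffer or medium: pH 7.4 external bath; Replication: duplicates.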
# [5] = target: Potassium voltage-gated channel subfamily E member 1 (Homo sapiens) + Potassium voltage-gated channel subfamily KQT member 1 (Homo sapiens) (UniProt P15382+P51787); experiment: KCNQ1-E1 channel activation – thallium flux, CHO-K1 KCNQ1/E1 cells, selectivity assay for KCNQ1 potentiator project, confirmation (AID 493186;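 active = mean duplicate activation above the buffer control mean plus 5 SD of those controls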); details: FluxOR thallium flux, at 10 µM; hits give high values
# Chain of Potassium voltage-gated channel subfamily E member 1 (Homo sapiens) + Potassium voltage-gated channel subfamily KQT member 1 (Homo sapiens) (P51787 whole entry, looked up): as the sequence (P51787 whole entry, looked up) above
# Method in brief: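 system = KCNQ1/E1-expressing stable CHO-K1 cell line | doses = single compound concentration per well | times = dye 90 min, compound 20 min, room temperature | measured by = FluxOR Tl+ flux fluorescence, kinetic read | evaluation = fluorescence rise relative to baseline, as percent of R-L3 response above buffer | controls = buffer and R-L3 | replicates = duplicate wells per compound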
Structure (SMILES),outcome [1],potentiation [2],potentiation [3],outcome [4],activation [5],outcome [2],outcome [3],outcome [5]
O=C(COc1ccccc1)NC(=S)Nc1ccc(Br)cn1,inactive,41.5% (active),206% (active),inactive,20.3% (active),,,
Cc1nnnn1/C(=C\c1ccccc1)C(=O)OCC(=O)Nc1ccc(Cl)cc1F,inactive,,,inactive,,inactive,inactive,inactive
COc1nccnc1NS(=O)(=O)c1ccc(NC(=S)NC(=O)c2ccccc2F)cc1,inactive,,,inactive,,inactive,inactive,inactive
S=C(N/N=C/c1cccc2ccccc12)Nc1cccc(Cl)c1,inactive,59.5% (active),,inactive,,,inactive,inactive
CN1CCN(Cc2ccc(Sc3ccc(Cl)cc3)c([N+](=O)[O-])c2)CC1,inactive,17.5% (active),,inactive,,,inactive,inactive
COc1cc(OC)c(-n2cc(-c3ccc(Cl)cc3)[nH]c2=O)cc1Cl,inactive,,,inactive,,inactive,inactive,inactive
Cc1ccc(O)c(NC(=S)NC(=O)COc2ccc(Br)cc2)c1,inactive,,,inactive,,inactive,inactive,inactive
CC(=O)Nc1ccc(S(=O)(=O)Nc2nc3ccccc3nc2Nc2ccccc2)cc1,inactive,,,inactive,,inactive,inactive,inactive
CCC(C)N(C(=O)COC(=O)c1cc([N+](=O)[O-])ccc1N1CCOCC1)C1CCS(=O)(=O)C1 (stereo not given),inactive,,,inactive,,inactive,inactive,inactive
CC(=C/c1ccccc1)/C=N/n1c(-c2ccco2)n[nH]c1=S,inactive,,,inactive,,inactive,inactive,inactive
Oc1oc(-c2ccccc2)nc1/C=N/c1nccs1,inactive,29.5% (active),,inactive,,,inactive,inactive
CCOC(=O)CSC(=S)NC(=O)c1ccc(OC)cc1,inactive,18.5% (active),147% (active),inactive,,,,inactive
COC(=O)C1=C(C)N(c2ccc(F)c(Cl)c2)C(=O)C1,inactive,,,inactive,,inactive,inactive,inactive
CCn1c(SCC(=O)c2cccs2)nnc1-c1cccs1,inactive,,,inactive,,inactive,inactive,inactive
CC1=NOC(=O)/C1=C\c1ccc(-c2ccc(Br)cc2)o1,inactive,,,inactive,,inactive,inactive,inactive
FC(F)(F)c1cccc(CN2CCC(c3cc(-c4cccs4)n[nH]3)CC2)c1,inactive,,,inactive,,inactive,inactive,inactive
Cc1onc(-c2ccccc2)c1C(=O)NC(=S)NNC(=O)c1ccccc1O,inactive,17.5% (active),,inactive,,,inactive,inactive
Oc1c(N=NC(=S)Nc2ccccc2F)c2ccccc2n1Cc1cccc(Cl)c1,inactive,,,inactive,,inactive,inactive,inactive
O=C(Nc1cccnc1)NC1CCCCC1,inactive,,,inactive,,inactive,inactive,inactive
COc1ccc(C(=O)NNC(=S)NC(=O)c2cc(-c3ccccc3)nc3ccccc23)cc1,inactive,,,inactive,,inactive,inactive,inactive
S=c1[nH]nc(-c2cccs2)n1/N=C/c1cn(-c2ccccc2)nc1-c1ccccc1,inactive,22% (active),,inactive,,,inactive,inactive
O=C(NC(=S)Nc1cccc([N+](=O)[O-])c1)c1ccco1,inactive,,,inactive,,inactive,inactive,inactive
CCc1ccc2oc(C(=O)NC3CCS(=O)(=O)C3)cc(=O)c2c1 (stereo not given),inactive,,,inactive,,inactive,inactive,inactive
COCCCN1C(=O)C(=O)/C(=C(/O)c2ccc(C)cc2)C1c1ccccc1 (stereo not given),inactive,,,inactive,,inactive,inactive,inactive
CCCOc1ccc(C(=O)NNC(=S)NC(=O)c2cc(-c3ccc(Cl)cc3)nc3ccccc23)cc1,inactive,,,inactive,,inactive,inactive,inactive
Cc1ccc(C)c(-n2c3nc(=O)n(C)c(=O)c-3cc3ccccc32)c1,inactive,,,inactive,,inactive,inactive,inactive
CCN(CC(=O)Nc1c(F)cccc1F)C(=O)C1CCN(C(=O)c2ccc(Cl)cc2)CC1,inactive,,,inactive,,inactive,inactive,inactive
Cc1ccc(C(=O)NC(=S)NNC(=O)COc2ccc([N+](=O)[O-])cc2)cc1,inactive,19.5% (active),,inactive,,,inactive,inactive
C=CCn1c(=S)[nH]c2cc(-c3ccccc3)sc2c1=O,inactive,,,inactive,,inactive,inactive,inactive
O=C(Nc1ccc(N2CCCC(O)C2)cc1)c1snc2c(=O)[nH]cnc12 (stereo not given),inactive,,,inactive,,inactive,inactive,inactive

# Reference: PubChem BioAssay
